In ChEMBL document CHEMBL1149173, “Design, synthesis, and biological evaluation of hybrid molecules containing alpha-methylene-gamma-butyrolactones and polypyrrole minor groove binders” (J Med Chem, 2004):

Assays:
Format in all cases: functional, cell-based
CCRF-CEM = experiment: Inhibitory concentration required to inhibit human T-lymphoblast CEM cells proliferation
In short: (§1)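 Human T-lymphocyte cells seeded at 300000–500000 cells/mL and mixed 1:1 with serial compound dilutions. Incubated 3 days at 37 °C, then cell number counted with a Coulter counter. IC50 taken as the concentration giving 50% inhibition of proliferation, as mean ± SE from dose–response curves of at least three independent experiments.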

FM3A = experiment: Inhibitory concentration required to inhibit murine mammary carcinoma FM3A cells proliferation; conditions: Mus musculus
In short: (§2)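 Murine cells were suspended at 300000–500000 cells/mL and added 1:1 to wells holding serial dilutions of compound. Cells were counted by Coulter counter after 2 days at 37 °C. IC50 is the concentration inhibiting cell proliferation by 50%, given as mean ± SE from dose–response curves of at least three independent experiments.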

L1210 = experiment: Inhibitory concentration required to inhibit murine leukemia L1210 cells proliferation; conditions: Mus musculus; in short: as §2
MOLT-4 = experiment: Inhibitory concentration required to inhibit human T-lymphoblast Molt4 cells proliferation; in short: as §1

SMILES: C=C1CC(COc2cc(C(=O)O)n(C)n2)(c2ccc(Cl)cc2)OC1=O (stereo unspecified)
- IC50 (CCRF-CEM): 57.9 µM
- IC50 (FM3A): 99.2 µM
- IC50 (L1210): 13 µM
- IC50 (MOLT-4): 46.9 µM

SMILES: C=C1CC(COc2cc(C(=O)O)n(C)n2)(c2ccc(-c3ccccc3)cc2)OC1=O (stereo unspecified)
- IC50 (CCRF-CEM): 18.5 µM
- IC50 (FM3A): 42 µM
- IC50 (L1210): 14.8 µM
- IC50 (MOLT-4): 9.4 µM

SMILES: C=C1CC(COc2cc(C(=O)O)n(C)n2)(c2ccccc2)OC1=O (stereo unspecified)
- IC50 (CCRF-CEM): 174 µM
- IC50 (FM3A): 189 µM
- IC50 (L1210): 107 µM
- IC50 (MOLT-4): 189 µM

SMILES: C=C1CC(C)(COc2cc(C(=O)O)n(C)n2)OC1=O (stereo unspecified)
- IC50 (CCRF-CEM): 402 µM
- IC50 (FM3A): 755 µM
- IC50 (L1210): 522 µM
- IC50 (MOLT-4): 746 µM
